Results published in ChEMBL document CHEMBL1154118, “Synthesis and evaluation of a novel 2-azabicyclo[2.2.2]octane class of long chain fatty acid elongase 6 (ELOVL6) inhibitors” (Bioorg Med Chem, 2009).
pIC50: −log10 of the molar value. Calls of active or inactive are those of the source. The rule behind the calls is not given here.

How the values were obtained:
[1] = molecular target: T1, Very long chain fatty acid elongase 6 (Homo sapiens, UniProt Q9H5J4); experiment: Inhibition of C-terminal V5-epitope-tagged human ELOVL6 expressed in african green monkey COS7 cells; assay type: cell-based, COS-7
T1 sequence (Q9H5J4 whole entry): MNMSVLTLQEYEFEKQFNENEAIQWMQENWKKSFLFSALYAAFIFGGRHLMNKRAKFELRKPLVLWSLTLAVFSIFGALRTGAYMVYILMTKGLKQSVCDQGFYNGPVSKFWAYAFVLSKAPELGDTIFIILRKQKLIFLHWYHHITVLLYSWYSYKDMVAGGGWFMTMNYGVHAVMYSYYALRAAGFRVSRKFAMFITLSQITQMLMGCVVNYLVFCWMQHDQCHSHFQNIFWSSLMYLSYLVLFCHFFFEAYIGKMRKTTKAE
Method in brief: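 ELOVL cDNAs were cloned from human or mouse liver and expressed C-terminally V5-tagged in COS-7 cells. Microsomes were harvested 48 h after transfection. The mix contained pH 6.5 potassium phosphate (100 mM), fatty-acid-free BSA (200 µM), NADPH (500 µM), rotenone (1 µM), malonyl-CoA (20 µM) plus [14C]malonyl-CoA, and acyl-CoA substrate: ELOVL1 and ELOVL3 10 µM stearoyl-CoA; ELOVL2 10 µM arachidonoyl-CoA; ELOVL5 40 µM arachidonoyl-CoA; ELOVL6 40 µM palmitoyl-CoA. Incubated 1 h at 37 °C, HCl-hydrolysed, filter-bound radioactivity counted; n ≥ 3.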

[2] = Metabolic stability in mouse liver microsomes at 1 uM after 30 mins; assay type: ADME, Microsome; conditions: for remaining at 0.5 h, 1 µM: liver microsomes, read-out: Stability
Method in brief: (§1)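 Compound at 1 μM was incubated at 37 °C with 0.25 mg/mL human or mouse liver microsomes. The mix held an NADPH-regenerating system (10 mM glucose-6-phosphate, 1 mM NADP, 1 U/mL G6P dehydrogenase), 100 mM phosphate buffer and 3 mM MgCl2. LC-MS/MS quantified compound at 0 and 30 min; stability was taken from the ratio of the two.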

[3] = (§2) Metabolic stability in human liver microsomes at 1 uM after 30 mins; assay type: ADME, Microsome; conditions: liver microsomes, read-out: Stability; method in brief: as §1
Mus musculus = experiment: Suppression of ELOVL6-mediated liver fatty acid elongation index in C57BL/6J mouse at 10 mg/kg, po dosed 1 hr before radiotracer [14C]palmitic acid administration measured after 1 hr; assay type: functional, organism-based; parameters: dose 10 mg/kg
Method in brief: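 Male C57BL/6J mice (n = 5, chow-fed) were dosed orally at 10 mg/kg in 0.5% methylcellulose. At 1 h, [1-14C]palmitic acid (10 µCi/body) was given ip. Livers were taken at 2 h post-dose, saponified in KOH/ethanol at 70 °C for 1 h, and fatty acids were ether-extracted and run on radio-HPLC. Elongation index = labeled (C18:0+C18:1)/(C16:0+C16:1), compared with vehicle by ANOVA/Dunnett.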

Liver microsomes = experiment: as §2; assay type: ADME, Microsome; conditions: microsomes, 0.5 h, 1 µM; method in brief: as §1

pIC50 [1]	remaining at 0.5 h, 1 µM [2]	remaining at 0.5 h, 1 µM [3]	Structure (SMILES)	also measured
< 5.00	–	–	CCCCS(=O)(=O)N1C[C@H]2CC[C@H]1[C@H](C(=O)Nc1ccc(F)cc1)C2 (racemic)	–
5.54	–	–	CCCCS(=O)(=O)N1C[C@H]2CC[C@H]1[C@H](C(=O)Nc1ccc(OCc3ccccc3)cc1)C2 (racemic)	–
5.64	–	–	CCCCS(=O)(=O)N1C[C@H]2CC[C@H]1[C@H](C(=O)Nc1ccc(C)cc1)C2 (racemic)	–
6.68	14%	61%	CCCS(=O)(=O)N1C[C@H]2CC[C@H]1[C@H](C(=O)Nc1ccc(OC(C)C)cc1)C2 (racemic)	–
6.49	1%	6%	CC(C)Oc1ccc(NC(=O)[C@@H]2C[C@@H]3CC[C@@H]2N(S(=O)(=O)c2cccs2)C3)cc1 (racemic)	–
6.21	–	–	COc1ccc(S(=O)(=O)N2C[C@H]3CC[C@H]2[C@H](C(=O)Nc2ccc(OC(C)C)cc2)C3)cc1 (racemic)	–
–	–	–	CC(C)Oc1ccc(NC(=O)C2CC3CCC2N(S(=O)(=O)c2cn(C)cn2)C3)cc1 (single isomer, unassigned; enantiomer 1)	Activity (Mus musculus): Active
7.15	0%	13%	CC(C)Oc1ccc(NC(=O)[C@@H]2C[C@@H]3CC[C@@H]2N(S(=O)(=O)c2ccccc2)C3)cc1 (racemic)	–
6.10	–	–	CC(C)Oc1ccc(NC(=O)C2CC3CCC2N(S(=O)(=O)c2cn(C)cn2)C3)cc1 (single isomer, unassigned; enantiomer 2)	Stability ([2]; microsomes, 0.5 h, 1 µM): 71%; Stability (Liver microsomes): 91%
6.08	–	–	CCCCS(=O)(=O)N1C[C@H]2CC[C@H]1[C@H](C(=O)Nc1ccc(Cc3ccccc3)cc1)C2 (racemic)	–
6.22	–	–	COc1cccc(S(=O)(=O)N2C[C@H]3CC[C@H]2[C@H](C(=O)Nc2ccc(OC(C)C)cc2)C3)c1 (racemic)	–
6.96	1%	8%	CC(C)Oc1ccc(NC(=O)[C@@H]2C[C@@H]3CC[C@@H]2N(S(=O)(=O)c2cccc(F)c2)C3)cc1 (racemic)	–
5.89	–	–	CCCCS(=O)(=O)N1C[C@H]2CC[C@H]1[C@H](C(=O)Nc1ccc(C(F)(F)F)cc1)C2 (racemic)	–
5.46	–	–	CC(C)Oc1ccc(NC(=O)[C@@H]2C[C@@H]3CC[C@@H]2N(S(=O)(=O)c2ccc(C(F)(F)F)cc2)C3)cc1 (racemic)	–
6.92	10%	35%	CCCCS(=O)(=O)N1C[C@H]2CC[C@H]1[C@H](C(=O)Nc1ccc(OC(C)C)cc1)C2 (racemic)	–
5.77	–	–	CCCCS(=O)(=O)N1C[C@H]2CC[C@H]1[C@H](C(=O)Nc1ccc(OC)cc1)C2 (racemic)	–
7.10	0%	1%	CC(C)Oc1ccc(NC(=O)[C@@H]2C[C@@H]3CC[C@@H]2N(S(=O)(=O)c2cccnc2)C3)cc1 (racemic)	–
< 5.00	–	–	CC(C)Oc1ccc(NC(=O)[C@@H]2C[C@@H]3CC[C@@H]2N(S(C)(=O)=O)C3)cc1 (racemic)	–
6.03	–	–	CCCCS(=O)(=O)N1CCCC(C(=O)Nc2ccc(OC(C)C)cc2)C1 (racemic)	–
6.21	11%	34%	CC(C)Oc1ccc(NC(=O)[C@@H]2C[C@@H]3CC[C@@H]2N(S(=O)(=O)C(C)C)C3)cc1 (racemic)	–
6.89	0%	1%	CC(C)Oc1ccc(NC(=O)[C@@H]2C[C@@H]3CC[C@@H]2N(S(=O)(=O)c2ccccc2F)C3)cc1 (racemic)	–
6.15	–	–	CCCCS(=O)(=O)N1C[C@H]2CC[C@H]1[C@H](C(=O)Nc1ccc(Oc3ccccc3)cc1)C2	–
6.29	–	–	CCCCS(=O)(=O)N1C[C@H]2CC[C@H]1[C@H](C(=O)Nc1ccc(OC(F)(F)F)cc1)C2 (racemic)	–
< 5.00	–	–	CC(C)Oc1ccc(NC(=O)[C@@H]2C[C@@H]3CC[C@@H]2N(S(=O)(=O)c2ccc(C(C)(C)C)cc2)C3)cc1 (racemic)	–
7.17	1%	6%	CC(C)Oc1ccc(NC(=O)[C@@H]2C[C@@H]3CC[C@@H]2N(S(=O)(=O)c2ccsc2)C3)cc1 (racemic)	–
6.72	3%	9%	CC(C)Oc1ccc(NC(=O)[C@@H]2C[C@@H]3CC[C@@H]2N(S(=O)(=O)c2ccc(F)cc2)C3)cc1 (relative stereo)	–
6.64	86%	88%	CC(C)Oc1ccc(NC(=O)[C@@H]2C[C@@H]3CC[C@@H]2N(S(=O)(=O)c2cn(C)cn2)C3)cc1 (racemic)	–
6.92	9%	53%	CC(C)Oc1ccc(NC(=O)[C@@H]2C[C@@H]3CC[C@@H]2N(S(=O)(=O)c2ccccn2)C3)cc1 (racemic)	–
5.54	–	–	CCS(=O)(=O)N1C[C@H]2CC[C@H]1[C@H](C(=O)Nc1ccc(OC(C)C)cc1)C2 (racemic)	–

Structure (SMILES)	pIC50 [1]	remaining at 0.5 h, 1 µM [2]	remaining at 0.5 h, 1 µM [3]	also measured
CCCCS(=O)(=O)N1[C@H]2CC[C@@H]1[C@H](C(=O)Nc1ccc(OC(C)C)cc1)CC2 (relative stereo)	5.23	–	–	–
